Source: PubChem
Sampled rows, rich in hits. Any-hit rate of the full collection: about 1.8%.
CHRM4 agonist = human M4 muscarinic receptor agonists, primary screen, CHO-K1 cells, Fluo-8 calcium fluorescence | Muscarinic acetylcholine receptor M4 (Homo sapiens), P08173 | CHO-K1 hM4/Gqi5; vehicle 0%, full acetylcholine response 100% | activation, % at 3 µM | 0.14% of 360,000 active | AID 624127, 2012;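 active = activation above the run mean over all test wells plus 3 SD, cut at about 32% in these data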;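 note: peak over basal fluorescence ratio per well then scaled between controls; 0% = DMSO wells and 100% = acetylcholine at EC100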
CHRM5 PAM = human M5 muscarinic receptor positive allosteric modulators, primary screen, CHO-K1 cells, Fluo-8 calcium fluorescence; CHO-K1 hM5, ACh EC20 PAM; 0% = ACh EC20, 100% = ACh EC100; activation, % at 3 µM; AID 624038, 2012; Muscarinic acetylcholine receptor M5 (Homo sapiens), P08912; 0.3% of 360,000 active;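 active = activation above the run cutoff, the mean activation of all test compounds plus 3 SD, cut at about 18% in these data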
Target sequence (P08912 whole entry, looked up): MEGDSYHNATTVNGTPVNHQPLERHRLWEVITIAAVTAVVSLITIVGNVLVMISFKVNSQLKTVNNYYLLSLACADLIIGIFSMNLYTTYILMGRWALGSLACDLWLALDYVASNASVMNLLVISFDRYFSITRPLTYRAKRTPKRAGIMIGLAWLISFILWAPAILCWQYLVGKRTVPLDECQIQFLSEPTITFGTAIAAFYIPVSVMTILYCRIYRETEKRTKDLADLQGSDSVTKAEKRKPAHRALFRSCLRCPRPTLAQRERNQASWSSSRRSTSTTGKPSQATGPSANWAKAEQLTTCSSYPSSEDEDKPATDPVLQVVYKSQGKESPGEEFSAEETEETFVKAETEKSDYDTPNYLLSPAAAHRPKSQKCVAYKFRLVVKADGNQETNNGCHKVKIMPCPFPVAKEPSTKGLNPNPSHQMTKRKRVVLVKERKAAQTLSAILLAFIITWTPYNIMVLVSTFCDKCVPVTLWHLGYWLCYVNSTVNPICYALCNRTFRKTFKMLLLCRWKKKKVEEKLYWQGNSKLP
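Test system: CHO-K1 hM5 cells / Doses: single-point, 3 µM nominal / Times: Post-acetylcholine fluorescence recording 140 s / Technique: Fluo-8 calcium fluorescence / Measure: Max/basal fluorescence ratio as % of EC20–EC100 ACh window / Benchmarks: low control EC20 acetylcholine (0%), high control EC100 acetylcholine (100%) / Replicates: one well per compound, no replicates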
CHRM5 agonist = human M5 muscarinic receptor agonists, primary screen, CHO-K1 cells, Fluo-8 calcium fluorescence; Muscarinic acetylcholine receptor M5 (Homo sapiens), P08912; CHO-K1 hM5 cells; 0% DMSO wells, 100% maximal acetylcholine response; activation, % at 3 µM; 0.19% of 360,000 active; AID 624037, 2012;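 active = activation above the run's mean over test compounds plus 3 SD, cut at about 23% in these data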;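 note: signal is peak over basal fluorescence ratio across the kinetic read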
CHRM5 antagonist = human M5 muscarinic receptor antagonists, primary screen, CHO cells, Fluo-8 calcium fluorescence; Muscarinic acetylcholine receptor M5 (Homo sapiens), P08912; CHO-hM5 cells, ACh EC80; inhibition, % at 3 µM; 0.59% of 360,000 active; AID 624040, 2012;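 active = inhibition above a per-plate cutoff, the mean of that plate's test compounds plus 3 SD, cut at about 27% in these data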;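 note: 0% = acetylcholine EC80 with DMSO and 100% = DMSO without agonist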
M4 antag = human M4 muscarinic receptor antagonists, primary screen, CHO cells, Fluo-8 calcium fluorescence; inhibition, % at 3 µM; AID 624125, 2012; 0.73% of 360,000 active; CHO-hM4 cells, ACh EC80; Muscarinic acetylcholine receptor M4 (Homo sapiens), P08173;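 active = inhibition above its plate's cutoff, the mean inhibition of sample wells plus 3 SD, cut at about 27% in these data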;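 note: 0% = acetylcholine EC80 with DMSO and 100% = DMSO without agonist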
CHRM4 PAM = human M4 muscarinic receptor positive allosteric modulators, primary screen, CHO-K1 cells, Fluo-8 calcium fluorescence | activation, % at 3 µM | Muscarinic acetylcholine receptor M4 (Homo sapiens), P08173 | CHO-K1 hM4/Gqi5, ACh EC20; 0% = ACh EC20, 100% = maximal ACh | 0.4% of 360,000 active;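 active = activation above its plate's cutoff, the mean activation of sample wells plus 3 SD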
* = called active by the depositor.

How did CN(C1CCCCC1)S(=O)(=O)c1ccc2c(c1)c(=O)c(C(=O)NCCCN1CCCC1)cn2C do in these assays?
CHRM4 agonist: 0.0; CHRM5 PAM: -4.2; CHRM5 agonist: -2.4; CHRM5 antagonist: 4.2; M4 antag: 26.7*; CHRM4 PAM: -15.8

Results for C=CCN(C(=O)CN1CCCCC1)c1nc(-c2ccccc2)cs1 ?
CHRM4 agonist: -0.3; CHRM5 PAM: -3.6; CHRM5 agonist: -7.9; CHRM5 antagonist: 11.6; M4 antag: 6.4; CHRM4 PAM: -11.0

Results for Cc1sc2nc(C3CC3)nc(N3CCN(C(=O)c4ccc(F)cc4)CC3)c2c1C ?
CHRM4 agonist: 3.4; CHRM5 PAM: 1.2; CHRM5 agonist: -4.6; CHRM5 antagonist: 14.3; M4 antag: -10.1; CHRM4 PAM: 18.2*

Results for COCCNC(=S)NNC(=O)c1cc(-c2cccnc2)nc2ccccc12 ?
CHRM4 agonist: 0.7; CHRM5 PAM: -3.0; CHRM5 agonist: 0.3; CHRM5 antagonist: -2.6; M4 antag: 7.5; CHRM4 PAM: -4.4

What do the screens show for `COc1ccc(-c2ccc3c(c2)S(=O)(=O)c2cccc(C(=O)N4CCN(C5CCCCC5)CC4)c2C3=O)cc1OC`?
CHRM4 agonist: 23.1; CHRM5 PAM: -31.8; CHRM5 agonist: 5.8; CHRM5 antagonist: 34.1*; M4 antag: 9.1; CHRM4 PAM: -8.4

How did O=C(NCCCO)c1nnc(Cc2c(F)cccc2Cl)o1 do in these assays?
CHRM4 agonist: 1.0; CHRM5 PAM: 12.1; CHRM5 agonist: 6.4; CHRM5 antagonist: -6.7; M4 antag: -8.3; CHRM4 PAM: 29.2*

Results for COc1ccc(C(=O)Nc2c(N)nc(SCC(=O)Nc3ccc(NC(C)=O)cc3)[nH]c2=O)cc1 ?
CHRM4 agonist: 1.0; CHRM5 PAM: -8.1; CHRM5 agonist: -2.2; CHRM5 antagonist: 8.2; M4 antag: -5.8; CHRM4 PAM: 7.9

Results for COc1ccc(NC(=O)COC(=O)C2CCN(S(=O)(=O)c3ccccc3)CC2)cc1Cl ?
CHRM4 agonist: 15.2; CHRM5 PAM: -4.6; CHRM5 agonist: 3.4; CHRM5 antagonist: 3.4; M4 antag: -4.5; CHRM4 PAM: 0.0

How did CCOc1ccc(S(=O)(=O)Nc2cccc(C(=O)N3CC(C)OC(C)C3)c2)cc1 (configuration not stated) do in these assays?
CHRM4 agonist: 1.6; CHRM5 PAM: -1.5; CHRM5 agonist: 6.6; CHRM5 antagonist: -2.8; M4 antag: 3.7; CHRM4 PAM: -4.8

What do the screens show for `O=C(Nc1cc(S(=O)(=O)N2CCOCC2)ccc1OCC(F)(F)F)C1CCCC1`?
CHRM4 agonist: 0.9; CHRM5 PAM: -3.6; CHRM5 agonist: 0.8; CHRM5 antagonist: 11.1; M4 antag: -9.0; CHRM4 PAM: 12.2

What do the screens show for `Cc1ccc(Cn2cccc(NC(=O)NC3CCCCC3)c2=O)cc1`?
CHRM4 agonist: 1.4; CHRM5 PAM: 33.8*; CHRM5 agonist: -4.6; CHRM5 antagonist: -8.0; M4 antag: 2.1; CHRM4 PAM: 4.2

What do the screens show for `Nc1ccccc1SC1CC(=O)N(c2ccc(Cl)c(Cl)c2)C1=O` (configuration not stated)?
CHRM4 agonist: 14.6; CHRM5 PAM: -14.6; CHRM5 agonist: 3.1; CHRM5 antagonist: 27.8*; M4 antag: 14.5; CHRM4 PAM: -16.4

What do the screens show for `O=C1NC[C@H](CCCCN2C[C@H](Cc3ccccc3)N(CCC3CCCCC3)C(=O)C2=O)N(CCc2ccc(O)cc2)C1=O`?
CHRM4 agonist: -0.3; CHRM5 PAM: -3.1; CHRM5 agonist: -0.8; CHRM5 antagonist: 5.4; M4 antag: 10.4; CHRM4 PAM: -0.3

Results for CCNS(=O)(=O)c1c(C)cc(C)c(N(C)S(=O)(=O)c2ccccc2)c1C ?
CHRM4 agonist: 2.2; CHRM5 PAM: -1.7; CHRM5 agonist: 0.2; CHRM5 antagonist: 3.9; M4 antag: 6.1; CHRM4 PAM: -7.3

What do the screens show for `O=C(NC1CCCCC1)C(c1cccc2ccccc12)n1c(=O)c(-c2ccco2)nc2ccccc21` (configuration not stated)?
CHRM4 agonist: 2.0; CHRM5 PAM: -0.7; CHRM5 agonist: 1.7; CHRM5 antagonist: 0.5; M4 antag: -2.7; CHRM4 PAM: 1.4

How did Cc1cccc(N2C(=O)c3cccc4cccc(c34)C2=O)c1 do in these assays?
CHRM4 agonist: 1.1; CHRM5 PAM: 1.1; CHRM5 agonist: 0.7; CHRM5 antagonist: 4.8; M4 antag: -3.1; CHRM4 PAM: 2.1

Results for CCCC(=O)Nc1nc2ccc(S(=O)(=O)N3CCCCC3)cc2s1 ?
CHRM4 agonist: 7.2; CHRM5 PAM: -9.9; CHRM5 agonist: 7.7; CHRM5 antagonist: 3.0; M4 antag: -7.8; CHRM4 PAM: 0.5

How did COc1ccc(C(CNC(=O)Nc2cccc(C)c2)N2CCN(C)CC2)cc1 (configuration not stated) do in these assays?
CHRM4 agonist: 0.9; CHRM5 PAM: 8.0; CHRM5 agonist: -4.8; CHRM5 antagonist: -5.1; M4 antag: 3.5; CHRM4 PAM: 5.0

How did CSC1=NSC2=NC(=O)/C(=C\c3cccs3)C(=N)N12 do in these assays?
CHRM4 agonist: 1.5; CHRM5 PAM: -0.4; CHRM5 agonist: 4.5; CHRM5 antagonist: -1.8; M4 antag: 2.8; CHRM4 PAM: -1.2

What do the screens show for `CCOC(=O)CC(=O)COc1nc2cc3c(nc2o1)CCCC3`?
CHRM4 agonist: 0.7; CHRM5 PAM: -6.2; CHRM5 agonist: -3.0; CHRM5 antagonist: 9.5; M4 antag: -3.4; CHRM4 PAM: 0.7

Results for CC(=O)CC(=O)Nc1ccc(Nc2ccccc2)cc1 ?
CHRM4 agonist: 1.9; CHRM5 PAM: -2.3; CHRM5 agonist: 0.5; CHRM5 antagonist: -1.3; M4 antag: 29.9*; CHRM4 PAM: -12.0

How did COC(c1ccccc1)c1nnc(CCC(=O)N2CCCCCCC2)o1 (configuration not stated) do in these assays?
CHRM4 agonist: 3.1; CHRM5 PAM: 1.7; CHRM5 agonist: 0.2; CHRM5 antagonist: 4.7; M4 antag: -17.6; CHRM4 PAM: 18.1*

What do the screens show for `O=C(C1CCCCC1)N1CCC2CC1c1cc(N3CCCCC3)ccc12` (configuration not stated)?
CHRM4 agonist: 2.9; CHRM5 PAM: -7.0; CHRM5 agonist: -1.7; CHRM5 antagonist: 11.2; M4 antag: 37.2*; CHRM4 PAM: -12.7

How did Cc1ccccc1Nc1c(-c2ccc(N3CCOCC3)cc2)nc2cnccn12 do in these assays?
CHRM4 agonist: 0.0; CHRM5 PAM: 4.2; CHRM5 agonist: 1.1; CHRM5 antagonist: 0.9; M4 antag: -0.3; CHRM4 PAM: 6.9
